Here are results for nine compounds from ChEMBL document CHEMBL4368886, “Design, synthesis, and biological activity of novel ammonium salts containing sterically hindered phenolic fragment and phosphoryl group” (Medchemcomm, 2018).

SMILES strings stand for the structures. Active and inactive are the calls of the source. The calls are words filed in the database; no cut-off is given here. Where only a bound is given, the exact number is not on record here.

For series [1], the system named is Trichophyton mentagrophytes. As to the kind of experiment: Antimicrobial activity against Trichophyton mentagrophytes var. gypseum 1773 measured after 14 days by two-fold serial dilution method. Format: functional.
The test system of series [2] is Aspergillus niger. As to the kind of experiment: Bactericidal activity against Aspergillus niger BKMF-1119 measured after 4 hrs. The class given is functional, organism-based. Put shortly:
(§1)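 Microbicidal (bactericidal/fungicidal) concentration, killing of microbial cells, determined per literature procedures; tests in duplicate, repeated twice.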

The subject of series [3] is Staphylococcus aureus. In words: Bactericidal activity against Staphylococcus aureus 209p measured after 4 hrs. The class given is functional. An outline of the steps: as §1
The test system of series [4] is Bacillus cereus. In words: Antimicrobial activity against Bacillus cereus ATCC 8035 measured every 24 hrs for 5 days by two-fold serial dilution method. Format: functional.
For series [5], the system named is Candida albicans. In words: Antimicrobial activity against Candida albicans 855-653 measured after 14 days by two-fold serial dilution method. Format: functional.
For series [6], the system named is Candida albicans. In words: Bactericidal activity against Candida albicans 855-653 measured after 4 hrs. The class given is functional. Put shortly: as §1
The subject of series [7] is Pseudomonas aeruginosa. In words: Antimicrobial activity against Pseudomonas aeruginosa ATCC 9027 measured every 24 hrs for 5 days by two-fold serial dilution method. Format: functional.
The subject of series [8] is Pseudomonas aeruginosa. As to the kind of experiment: Bactericidal activity against Pseudomonas aeruginosa ATCC 9027 measured after 4 hrs. The class given is functional. Put shortly: as §1
Series [9] concerns Trichophyton mentagrophytes var. granulosum. In words: Bactericidal activity against Trichophyton mentagrophytes var. granulosum 1773 measured after 4 hrs. Format: functional. Put shortly:
as §1

In series [10] the test system is Aspergillus niger. In words: Antimicrobial activity against Aspergillus niger BKMF-1119 measured after 14 days by two-fold serial dilution method. Format: functional, organism-based.
In series [11] the test system is Bacillus cereus. As to the kind of experiment: Bactericidal activity against Bacillus cereus ATCC 8035 measured after 4 hrs. The class given is functional. Put shortly:
as §1

Series [12] relates to Escherichia coli. As to the kind of experiment: Bactericidal activity against Escherichia coli CDC F-50 measured after 4 hrs. Format: functional. Put shortly: as §1
The test system of series [13] is Escherichia coli. As to the kind of experiment: Antimicrobial activity against Escherichia coli CDC F-50 measured every 24 hrs for 5 days by two-fold serial dilution method. Format: functional.
The test system of series [14] is Staphylococcus aureus. As to the kind of experiment: Antimicrobial activity against Staphylococcus aureus 209p measured every 24 hrs for 5 days by two-fold serial dilution method. Format: functional.
Series [15] is described as follows: Cytotoxicity against human Chang cells assessed as reduction in cell viability at 0.7 to 11.3 uM by Cytell imaging analysis. The class given is cell-based. Put shortly:
(§2)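 WI-38 human embryonic lung and Chang liver cells exposed to compounds at three concentrations each (0.70–47.0 μM range, spanning antimicrobial concentrations); cytotoxicity read as number of viable cells counted.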

For another series, the system named is WI-38. In words: Cytotoxicity against human WI38 cells assessed as reduction in cell viability at 0.7 to 11.3 uM by Cytell imaging analysis. The class given is cell-based. The conditions noted are these: wi-38, 11.3 µM. Put shortly:
as §2

Series [16] is described as follows: Antioxidant activity assessed as ABAP free radical scavenging activity by measuring decrease in chemiluminescence intensity at 0.5 mM. The class given is functional. More on the design: scale not given: the % may be the effect or the level left. An outline of the steps:
(§3)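 Chemiluminescent radical system of ABAP (2,2′-azobis(2-methylpropionamidine) dihydrochloride) plus luminol in buffer, total 1.000 mL; baseline recorded, then test substance added at 0.25, 0.50 or 1.00 mM; chemiluminescence intensity followed over time and expressed as percent of initial value. Ionol used as reference antioxidant.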

Series [17] is described as follows: Antioxidant activity assessed as ABAP free radical scavenging activity by measuring decrease in chemiluminescence intensity at 1 mM measured after 600 secs. The class given is functional. More on the design: scale not given: the % may be the effect or the level left. Put shortly:
as §3

A short description of series [18]: Antioxidant activity assessed as ABAP free radical scavenging activity by measuring decrease in chemiluminescence intensity at 0.25 mM. Format: functional. Also noted: scale not given: the % may be the effect or the level left. An outline of the steps: as §3

Turning to `CCCCCCCC[N+](C)(C)CCCNC(=O)CCc1cc(C(C)(C)C)c(O)c(C(C)(C)C)c1`, the MIC result (in [1]; with Aspergillus niger [2]; in the series on Pseudomonas aeruginosa [7]; in the series on Pseudomonas aeruginosa [8]; in [9]; with Aspergillus niger [10]) was “inactive” in each case. The MIC result with Escherichia coli [12] and in the series with Escherichia coli [13] was “inactive” each time. Moreover, the MIC (usually the lowest concentration that inhibits growth of the organism) with Staphylococcus aureus [3] turned out to be 28 µM; in the series on Bacillus cereus [4], 28.1 µM; with Candida albicans [5] (855-653, 336 h), 28 µM; in the series with Candida albicans [6] (855-653, 4 h), 56.3 µM; in the series on Bacillus cereus [11] (ATCC 8035, 4 h), 28.1 µM; with Staphylococcus aureus [14] it was 28 µM.
Consider `CC(C)OP(=O)(OC(C)C)C(NCC[N+](C)(C)Cc1ccccc1)c1cc(C(C)(C)C)c(O)c(C(C)(C)C)c1` (stereo unspecified), for which the MIC result (in [1]; in the series on Aspergillus niger [2]; with Candida albicans [6]; with Pseudomonas aeruginosa [7]; in the series with Pseudomonas aeruginosa [8]; in series [9]) was “inactive” throughout. The MIC result with Aspergillus niger [10], in the series with Escherichia coli [12] and in the series on Escherichia coli [13] was “inactive” in each case. The MIC amounted to 97.3 µM against Staphylococcus aureus [3]; 48.8 µM against Bacillus cereus [4]; 195 µM with Candida albicans [5] (855-653, 336 h); 48.8 µM against Bacillus cereus [11] (ATCC 8035, 4 h); 24.3 µM against Staphylococcus aureus [14].
On to `CC[N+](C)(C)CCCNC(=O)CCc1cc(C(C)(C)C)c(O)c(C(C)(C)C)c1`, for which the MIC result (in series [1]; with Aspergillus niger [2]; in the series on Staphylococcus aureus [3]; in the series on Bacillus cereus [4]; in the series with Pseudomonas aeruginosa [7]; with Pseudomonas aeruginosa [8]) was “inactive” throughout. Also, the MIC result (in [9]; in the series with Aspergillus niger [10]; in the series with Bacillus cereus [11]; in the series on Escherichia coli [12]; with Escherichia coli [13]; in the series with Staphylococcus aureus [14]) was “inactive” throughout. The MIC in the series on Candida albicans [5] (855-653, 336 h) amounted to 265 µM; in the series on Candida albicans [6] (855-653, 4 h) it was 265 µM.
As to `CCCCCCCCCCCCCCCC[N+](C)(C)CCCNC(=O)CCc1cc(C(C)(C)C)c(O)c(C(C)(C)C)c1`, the MIC entry (in [1]; with Aspergillus niger [2]; in the series on Staphylococcus aureus [3]; with Pseudomonas aeruginosa [7]; in the series on Pseudomonas aeruginosa [8]; in [9]) was “inactive” throughout. The MIC result in the series with Aspergillus niger [10], with Escherichia coli [12] and with Escherichia coli [13] was “inactive” each time. Also, the MIC is 375 µM in the series with Bacillus cereus [4]; 187 µM in the series on Candida albicans [5] (855-653, 336 h); 375 µM against Candida albicans [6] (855-653, 4 h); 375 µM in the series on Bacillus cereus [11] (ATCC 8035, 4 h); 47 µM in the series with Staphylococcus aureus [14].
Consider `CC[N+](C)(C)CCNC(c1cc(C(C)(C)C)c(O)c(C(C)(C)C)c1)P(=O)(OC(C)C)OC(C)C` (stereo unspecified), for which the MIC entry (in series [1]; with Aspergillus niger [2]; in the series on Candida albicans [6]; in the series with Pseudomonas aeruginosa [7]; in the series with Pseudomonas aeruginosa [8]; in [9]) was “inactive” in each case. Moreover, the MIC result in the series with Aspergillus niger [10], in the series with Escherichia coli [12] and in the series on Escherichia coli [13] was “inactive” throughout. Also, the MIC was found to be 108 µM with Staphylococcus aureus [3]; 216 µM in the series on Bacillus cereus [4]; 432 µM against Candida albicans [5] (855-653, 336 h); 216 µM in the series on Bacillus cereus [11] (ATCC 8035, 4 h); 108 µM against Staphylococcus aureus [14].
`CCCCCCCCCC[N+](C)(C)CCNC(c1cc(C(C)(C)C)c(O)c(C(C)(C)C)c1)P(=O)(OC(C)C)OC(C)C.[Br-]` (stereo unspecified): the MIC result (in series [1]; in the series with Aspergillus niger [2]; with Pseudomonas aeruginosa [7]; in the series with Pseudomonas aeruginosa [8]; in series [9]; with Aspergillus niger [10]) was “inactive” throughout. Moreover, the MIC result with Escherichia coli [12] and with Escherichia coli [13] was “inactive” each time. The Activity entry (in series [15]; in the series on WI-38) was “Non-Toxic” each time. The MIC came out at 5.6 µM against Staphylococcus aureus [3]; 5.6 µM in the series with Bacillus cereus [4]; 11.3 µM with Candida albicans [5] (855-653, 336 h); 11.3 µM against Candida albicans [6] (855-653, 4 h); 90 µM against Bacillus cereus [11] (ATCC 8035, 4 h); 2.7 µM in the series on Staphylococcus aureus [14].
Regarding `CCCCCCCCCCCC[N+](C)(C)CCCNC(c1cc(C(C)(C)C)c(O)c(C(C)(C)C)c1)P(=O)(OCC)OCC` (stereo unspecified), the MIC result (in [1]; in the series with Aspergillus niger [2]; in the series on Pseudomonas aeruginosa [7]; in the series with Pseudomonas aeruginosa [8]; in series [9]; in the series with Aspergillus niger [10]) was “inactive” each time. The MIC entry in the series on Escherichia coli [12] and with Escherichia coli [13] was “inactive” throughout. For the same compound, the MIC in the series with Staphylococcus aureus [3] was 22 µM; with Bacillus cereus [4], 177 µM; with Candida albicans [5] (855-653, 336 h), 44.3 µM; with Candida albicans [6] (855-653, 4 h), 44.3 µM; in the series on Bacillus cereus [11] (ATCC 8035, 4 h), 177 µM; in the series with Staphylococcus aureus [14], 22 µM.
Turning to `CCOP(=O)(OCC)C(NCCC[N+](C)(C)CC)c1cc(C(C)(C)C)c(O)c(C(C)(C)C)c1` (stereo unspecified), the MIC entry (in series [1]; with Aspergillus niger [2]; in the series on Candida albicans [5]; in the series with Pseudomonas aeruginosa [7]; in the series with Pseudomonas aeruginosa [8]; in series [9]) was “inactive” throughout. For the same compound, the MIC entry in the series with Aspergillus niger [10], with Escherichia coli [12] and in the series with Escherichia coli [13] was “inactive” in each case. Besides, the MIC against Staphylococcus aureus [3] was 442 µM; against Bacillus cereus [4], 221 µM; against Candida albicans [6] (855-653, 4 h), > 500 µM; with Bacillus cereus [11] (ATCC 8035, 4 h), 221 µM; with Staphylococcus aureus [14] it was 442 µM. For the same compound, the values for the Activity in series [16], in [17] and in [18] were 26%, 26% and 44%, respectively.
For the compound `CCCCCCCCCCCC[N+](C)(C)CCNC(=O)CCc1cc(C(C)(C)C)c(O)c(C(C)(C)C)c1`, the MIC entry (in series [1]; in the series on Aspergillus niger [2]; in the series with Pseudomonas aeruginosa [7]; in the series on Pseudomonas aeruginosa [8]; in series [9]; in the series on Aspergillus niger [10]) was “inactive” throughout. For the same compound, the MIC entry in the series on Escherichia coli [12] and with Escherichia coli [13] was “inactive” throughout. The MIC came to 52.4 µM against Staphylococcus aureus [3]; 419 µM with Bacillus cereus [4]; 419 µM against Candida albicans [5] (855-653, 336 h); 419 µM against Candida albicans [6] (855-653, 4 h); 419 µM against Bacillus cereus [11] (ATCC 8035, 4 h); 52.4 µM in the series on Staphylococcus aureus [14].
